ChEMBL document CHEMBL1136237, “2-piperidin-4-yl-benzimidazoles with broad spectrum antibacterial activities” (2003)
In brackets after ≈: the same amount, converted by molar mass.

How the values were obtained:
Escherichia coli [1] = assay: Antibacterial activity determined against Escherichia coli; format: functional
Procedure, shortened: (§1)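 Broth microdilution: an overnight-culture bacterial suspension was added to compound in 2.5% DMSO in water, giving a final inoculum of about 10^2–10^3 CFU/well. Plates were incubated 20–24 h at 37 °C, and growth relative to a no-compound control was read as A595. MIC was given as a range: complete inhibition at the upper concentration, viable cells at the lower.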

[2] = Inhibition of bacterial transcription/translation
Staphylococcus aureus [3] = assay: Antibacterial activity determined against Staphylococcus aureus; format: functional; procedure, shortened: as §1
Enterococcus faecalis [4] = assay: Antibacterial activity determined against Enterococcus faecalis ATCC 828; format: functional; procedure, shortened: as §1
Staphylococcus aureus [5] = assay: Antibacterial activity determined against gram-positive Staphylococcus aureus 13709; format: functional; procedure, shortened: as §1
Enterococcus hirae = assay: Antibacterial activity determined against gram-positive Enterococcus hirae 29212; format: functional; procedure, shortened: as §1
Proteus vulgaris = assay: Antibacterial activity determined against gram-negativeP. vulgaris 8427; format: functional; procedure, shortened: as §1
Pseudomonas aeruginosa = assay: Antibacterial activity determined against gram-negativeP. aeruginosa 25416; format: functional; procedure, shortened: as §1
Enterococcus faecium [6] = assay: Antibacterial activity determined against Enterococcus faecium ATCC 6569; format: functional; procedure, shortened: as §1
Enterococcus faecalis [7] = assay: Antibacterial activity determined against Enterococcus faecalis ATCC 49757; format: functional; procedure, shortened: as §1
Enterococcus faecalis [8] = assay: Antibacterial activity determined against Enterococcus faecalis ATCC 4200; format: functional; procedure, shortened: as §1
Escherichia coli [9] = assay: Antibacterial activity determined against gram-negativeE. coli 25922; format: functional; procedure, shortened: as §1
Candida albicans = assay: Antifungal activity determined against Candida albicans 10231; format: functional
Procedure, shortened: as §1, with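 “Candida albicans:” for “Broth microdilution:”, “yeast” for “bacterial”, “40–48” for “20–24”, “25” for “37”, “versus” for “relative to”, “higher” for “upper”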

Streptococcus pneumoniae = assay: Antibacterial activity determined against gram-positive Streptococcus pneumoniae 6303; format: functional; procedure, shortened: as §1
Enterococcus faecalis [10] = assay: Antibacterial activity determined against Enterococcus faecalis ATCC 11823; format: functional; procedure, shortened: as §1
Streptococcus pyogenes = assay: Antibacterial activity determined against gram-positive Streptococcus pyogenes 49399; format: functional; procedure, shortened: as §1
Klebsiella pneumoniae = assay: Antibacterial activity determined against gram-negativeK. pneumoniae 13383; format: functional; procedure, shortened: as §1
Enterococcus faecium [11] = assay: Antibacterial activity determined against Enterococcus faecium ATCC 882; format: functional; procedure, shortened: as §1
Enterococcus faecalis [12] = assay: Antibacterial activity determined against Enterococcus faecalis ATCC 23241; format: functional; procedure, shortened: as §1

SMILES | MIC (Escherichia coli [1]) | IC50 [2] | MIC (Staphylococcus aureus [3]) | MIC (Enterococcus faecalis [4]) | MIC (Staphylococcus aureus [5]) | MIC (Enterococcus hirae) | MIC (Proteus vulgaris) | MIC (Pseudomonas aeruginosa) | MIC (Enterococcus faecium [6]) | MIC (Enterococcus faecalis [7]) | MIC (Enterococcus faecalis [8]) | MIC (Escherichia coli [9]) | MIC (Candida albicans) | MIC (Streptococcus pneumoniae) | MIC (Enterococcus faecalis [10]) | MIC (Streptococcus pyogenes) | MIC (Klebsiella pneumoniae) | MIC (Enterococcus faecium [11]) | MIC (Enterococcus faecalis [12])
Clc1cc2nc(C3CCNCC3)n(Cc3ccc(CNCCc4cc5ccccc5[nH]4)cc3)c2cc1Cl | 12 µM (≈ 6.39 µg/mL) | > 100 µM | 12 µM (≈ 6.39 µg/mL) | – | – | – | – | – | – | – | – | – | – | – | – | – | – | – | –
NCCCCCCCCNCc1ccc(Cn2c(C3CCNCC3)nc3cc(Cl)c(Cl)cc32)cc1 | 6 µM (≈ 3.1 µg/mL) | > 100 µM | 6 µM (≈ 3.1 µg/mL) | 50 µM (≈ 25.8 µg/mL) | 6 µM (≈ 3.1 µg/mL) | 1 µM (≈ 0.517 µg/mL) | 12 µM (≈ 6.2 µg/mL) | 25 µM (≈ 12.9 µg/mL) | 12 µM (≈ 6.2 µg/mL) | 50 µM (≈ 25.8 µg/mL) | 25 µM (≈ 12.9 µg/mL) | 6 µM (≈ 3.1 µg/mL) | > 100 µM | 6 µM (≈ 3.1 µg/mL) | 6 µM (≈ 3.1 µg/mL) | 3 µM (≈ 1.55 µg/mL) | 6 µM (≈ 3.1 µg/mL) | – | –
NCCNCc1ccc(Cn2c(C3CCNCC3)nc3cc(Cl)c(Cl)cc32)cc1 | 12 µM (≈ 5.19 µg/mL) | 12 µM | 6 µM (≈ 2.59 µg/mL) | 12 µM (≈ 5.19 µg/mL) | 6 µM (≈ 2.59 µg/mL) | 3 µM (≈ 1.3 µg/mL) | 25 µM (≈ 10.8 µg/mL) | 12 µM (≈ 5.19 µg/mL) | 6 µM (≈ 2.59 µg/mL) | 12 µM (≈ 5.19 µg/mL) | 12 µM (≈ 5.19 µg/mL) | 12 µM (≈ 5.19 µg/mL) | > 100 µM | 12 µM (≈ 5.19 µg/mL) | 6 µM (≈ 2.59 µg/mL) | 6 µM (≈ 2.59 µg/mL) | 12 µM (≈ 5.19 µg/mL) | 12 µM (≈ 5.19 µg/mL) | 12 µM (≈ 5.19 µg/mL)
NC[C@@H]1O[C@H](O[C@H]2[C@@H](O)[C@H](O[C@@H]3[C@@H](O)[C@H](N)C[C@H](N)[C@H]3O[C@H]3O[C@H](CO)[C@@H](O)[C@H](O)[C@H]3N)O[C@@H]2CO)[C@H](N)[C@@H](O)[C@@H]1O [PAROMOMYCIN] | 3 µM (≈ 1.85 µg/mL) | 0.56 µM | 1 µM (≈ 0.616 µg/mL) | – | – | – | – | – | – | – | – | – | – | – | – | – | – | – | –
CCCCCCNCc1ccc(Cn2c(C3CCNCC3)nc3cc(Cl)c(Cl)cc32)cc1 | 6 µM (≈ 2.84 µg/mL) | > 100 µM | 3 µM (≈ 1.42 µg/mL) | 3 µM (≈ 1.42 µg/mL) | 3 µM (≈ 1.42 µg/mL) | 1 µM (≈ 0.473 µg/mL) | 12 µM (≈ 5.68 µg/mL) | 25 µM (≈ 11.8 µg/mL) | 3 µM (≈ 1.42 µg/mL) | 3 µM (≈ 1.42 µg/mL) | 3 µM (≈ 1.42 µg/mL) | 6 µM (≈ 2.84 µg/mL) | 25 µM (≈ 11.8 µg/mL) | 6 µM (≈ 2.84 µg/mL) | 3 µM (≈ 1.42 µg/mL) | 3 µM (≈ 1.42 µg/mL) | 6 µM (≈ 2.84 µg/mL) | 3 µM (≈ 1.42 µg/mL) | 3 µM (≈ 1.42 µg/mL)
NCCCNCc1ccc(Cn2c(C3CCNCC3)nc3cc(Cl)c(Cl)cc32)cc1 | 50 µM (≈ 22.3 µg/mL) | 20 µM | 12 µM (≈ 5.36 µg/mL) | 12 µM (≈ 5.36 µg/mL) | 12 µM (≈ 5.36 µg/mL) | 6 µM (≈ 2.68 µg/mL) | – | 25 µM (≈ 11.2 µg/mL) | 12 µM (≈ 5.36 µg/mL) | 12 µM (≈ 5.36 µg/mL) | 25 µM (≈ 11.2 µg/mL) | 50 µM (≈ 22.3 µg/mL) | > 100 µM | 25 µM (≈ 11.2 µg/mL) | 12 µM (≈ 5.36 µg/mL) | 6 µM (≈ 2.68 µg/mL) | 25 µM (≈ 11.2 µg/mL) | 25 µM (≈ 11.2 µg/mL) | 25 µM (≈ 11.2 µg/mL)
Clc1cc2nc(C3CCNCC3)n(Cc3ccc(CN4CCNCC4)cc3)c2cc1Cl | 12 µM (≈ 5.5 µg/mL) | > 100 µM | 6 µM (≈ 2.75 µg/mL) | 6 µM (≈ 2.75 µg/mL) | 6 µM (≈ 2.75 µg/mL) | 3 µM (≈ 1.38 µg/mL) | 12 µM (≈ 5.5 µg/mL) | 12 µM (≈ 5.5 µg/mL) | 6 µM (≈ 2.75 µg/mL) | 12 µM (≈ 5.5 µg/mL) | 12 µM (≈ 5.5 µg/mL) | 12 µM (≈ 5.5 µg/mL) | 50 µM (≈ 22.9 µg/mL) | 12 µM (≈ 5.5 µg/mL) | 12 µM (≈ 5.5 µg/mL) | 6 µM (≈ 2.75 µg/mL) | 6 µM (≈ 2.75 µg/mL) | 6 µM (≈ 2.75 µg/mL) | 6 µM (≈ 2.75 µg/mL)
Fc1ccc(Cn2c(C3CCNCC3)nc3cc(Cl)c(Cl)cc32)cc1 | > 100 µM | > 100 µM | > 100 µM | – | – | – | – | – | – | – | – | – | – | – | – | – | – | – | –
Clc1cc2nc(C3CCNCC3)n(Cc3cccnc3)c2cc1Cl | 50 µM (≈ 18.1 µg/mL) | > 100 µM | 50 µM (≈ 18.1 µg/mL) | – | – | – | – | – | – | – | – | – | – | – | – | – | – | – | –

Further compounds by falling MIC (Escherichia coli [1]), results first:

MIC (Escherichia coli [1]) | IC50 [2] | MIC (Staphylococcus aureus [3]) | MIC (Enterococcus faecalis [4]) | MIC (Staphylococcus aureus [5]) | MIC (Enterococcus hirae) | MIC (Proteus vulgaris) | MIC (Pseudomonas aeruginosa) | MIC (Enterococcus faecium [6]) | MIC (Enterococcus faecalis [7]) | MIC (Enterococcus faecalis [8]) | MIC (Escherichia coli [9]) | MIC (Candida albicans) | MIC (Streptococcus pneumoniae) | MIC (Enterococcus faecalis [10]) | MIC (Streptococcus pyogenes) | MIC (Klebsiella pneumoniae) | MIC (Enterococcus faecium [11]) | MIC (Enterococcus faecalis [12]) | SMILES
50 µM (≈ 18.1 µg/mL) | > 100 µM | 50 µM (≈ 18.1 µg/mL) | – | – | – | – | – | – | – | – | – | – | – | – | – | – | – | – | Clc1cc2nc(C3CCNCC3)n(Cc3ccncc3)c2cc1Cl
25 µM (≈ 11.5 µg/mL) | 50 µM | 6 µM (≈ 2.76 µg/mL) | 12 µM (≈ 5.53 µg/mL) | 6 µM (≈ 2.76 µg/mL) | 3 µM (≈ 1.38 µg/mL) | – | 25 µM (≈ 11.5 µg/mL) | 12 µM (≈ 5.53 µg/mL) | 12 µM (≈ 5.53 µg/mL) | 12 µM (≈ 5.53 µg/mL) | 25 µM (≈ 11.5 µg/mL) | > 100 µM | 25 µM (≈ 11.5 µg/mL) | 12 µM (≈ 5.53 µg/mL) | 6 µM (≈ 2.76 µg/mL) | 25 µM (≈ 11.5 µg/mL) | 12 µM (≈ 5.53 µg/mL) | 12 µM (≈ 5.53 µg/mL) | NCCCCNCc1ccc(Cn2c(C3CCNCC3)nc3cc(Cl)c(Cl)cc32)cc1
12 µM (≈ 5.67 µg/mL) | > 100 µM | 12 µM (≈ 5.67 µg/mL) | – | – | – | – | – | – | – | – | – | – | – | – | – | – | – | – | Clc1cc2nc(C3CCNCC3)n(Cc3ccc(CNC[C@@H]4CCCN4)cc3)c2cc1Cl
6 µM (≈ 3.12 µg/mL) | > 100 µM | 6 µM (≈ 3.12 µg/mL) | 6 µM (≈ 3.12 µg/mL) | 6 µM (≈ 3.12 µg/mL) | 3 µM (≈ 1.56 µg/mL) | 25 µM (≈ 13 µg/mL) | 12 µM (≈ 6.23 µg/mL) | 3 µM (≈ 1.56 µg/mL) | 6 µM (≈ 3.12 µg/mL) | 6 µM (≈ 3.12 µg/mL) | 6 µM (≈ 3.12 µg/mL) | 50 µM (≈ 26 µg/mL) | 6 µM (≈ 3.12 µg/mL) | 3 µM (≈ 1.56 µg/mL) | 12 µM (≈ 6.23 µg/mL) | 25 µM (≈ 13 µg/mL) | 6 µM (≈ 3.12 µg/mL) | 6 µM (≈ 3.12 µg/mL) | O=C1c2ccccc2C(=O)N1Cc1ccc(Cn2c(C3CCNCC3)nc3cc(Cl)c(Cl)cc32)cc1
